Test results published in PubChem BioAssay.
Active and inactive are the calls of the source.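 The calls were made as follows, unless noted: active = inhibition at or above 50% at 10 µM; inactive = inhibition below 50%.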

Tests used:
[1] = inhibitors of TNFa-induced NFkB p65 translocation, primary screen, imaging, HUVEC, MLSMR starter and 10KST1 sets (AID 438;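 active = inhibition above 20% together with a positive visual image hit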;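 also: compound added about 3h40 before a 20 min TNFalpha stimulation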;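 as to inhibition: signal is the nuclear over cytoplasmic p65 intensity ratio per well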); conditions: HUVEC TNFa-induced p65 nuclear translocation; cell count: measured here: nuclei count (cytotoxicity indicator), at 2.08 µM; inhibition: at 2 µM, stronger effect = higher value, 0% TNFa-plus-vehicle, 100% no-TNFa wells
[2] = inhibitors of mutant huntingtin aggregation, primary screen, imaging, exon1htt(103Q)mCFP cells, high-content imaging (AID 483;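 active = visual image review flags a hit and inhibition of aggregation exceeds 20%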;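 also: compound exposure lasted 3 days before fixation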;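 as to nuclei count: percent of the per-plate median nuclei count of sample wells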); conditions: exon1htt(103Q)mCFP cell line, aggregate imaging, at 2 µM; inhibition of aggregation: stronger effect = higher value; nuclei count: measured here: cell count, toxicity
[3] = inhibitors of E-selectin induction by TNFa, primary screen, imaging, HUVEC, immunofluorescence, MLSMR starter and 10KST1 sets (AID 487;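 active = visually confirmed hit in the image check and inhibition above 20%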;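 as to inhibition: signal is fraction of cell area covered by stained E-selectin grains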;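 as to nuclei count: 100% = median nuclei count of all wells on the same plate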); conditions: HUVEC TNFalpha-induced E-selectin immunofluorescence imaging, at 2 µM; inhibition: stronger effect = higher value; nuclei count: measured here: cell number, toxicity
[4] = molecular target: Voltage-gated potassium channel subunit beta-2 (Rattus norvegicus) (UniProt P62483); assay: KvBeta enzyme negative modulators, primary screen, biochemical, NADPH fluorescence (AID 622;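 active = fluorescence slope higher than the sample average by over 3 SD, cut at about -0.22 in these data, passing the limit was not always enough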;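 also: slope of raw intensity against log time taken from 70 to 1610 s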); conditions: recombinant KvBeta, 4-cyanobenzaldehyde reduction, at 10 µM, stronger effect = higher value
Chain of Voltage-gated potassium channel subunit beta-2 (Rattus norvegicus) (P62483 whole entry, looked up): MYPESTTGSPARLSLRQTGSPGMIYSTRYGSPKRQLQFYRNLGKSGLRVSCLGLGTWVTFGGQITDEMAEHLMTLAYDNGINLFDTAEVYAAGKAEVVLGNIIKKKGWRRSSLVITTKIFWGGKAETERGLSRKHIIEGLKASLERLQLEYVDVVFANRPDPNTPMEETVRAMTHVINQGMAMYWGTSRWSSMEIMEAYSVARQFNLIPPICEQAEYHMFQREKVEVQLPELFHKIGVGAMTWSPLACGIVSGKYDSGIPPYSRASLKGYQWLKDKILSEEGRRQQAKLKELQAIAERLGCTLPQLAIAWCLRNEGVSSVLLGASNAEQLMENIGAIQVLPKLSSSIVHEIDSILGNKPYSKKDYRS

[5] = molecular target: Voltage-gated potassium channel subunit beta-2 (Rattus norvegicus) (UniProt P62483); assay: KvBeta positive modulators, primary screen, biochemical, NADPH fluorescence (AID 623;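 active = NADPH fluorescence slope more negative than the mean of all samples by about 3 SD, 99.7% confidence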;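 also: fluorescence intensity change per second fitted from 20 to 320 s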); conditions: Recombinant KvBeta, NADPH fluorescence decrease slope, 10 min; at 10 µM; stronger effect = lower value
[6] = molecular target: Alpha-2C adrenergic receptor (Homo sapiens) (UniProt P18825); assay: modulators of alpha2C/GIRK thallium flux, primary screen, cell-based, HEK293 alpha2C/GIRK1/2 (AID 624;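 active = fluorescence slope after compound addition differing from the mean of all screened samples at 99.7% confidence, in either direction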;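 also: slope of fluorescence ratio to pre-addition baseline per second over 15 to 24 s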); conditions: thallium flux BTC fluorescence, at 10 µM, actives lie on both sides
Chain of Alpha-2C adrenergic receptor (Homo sapiens) (P18825 whole entry, looked up): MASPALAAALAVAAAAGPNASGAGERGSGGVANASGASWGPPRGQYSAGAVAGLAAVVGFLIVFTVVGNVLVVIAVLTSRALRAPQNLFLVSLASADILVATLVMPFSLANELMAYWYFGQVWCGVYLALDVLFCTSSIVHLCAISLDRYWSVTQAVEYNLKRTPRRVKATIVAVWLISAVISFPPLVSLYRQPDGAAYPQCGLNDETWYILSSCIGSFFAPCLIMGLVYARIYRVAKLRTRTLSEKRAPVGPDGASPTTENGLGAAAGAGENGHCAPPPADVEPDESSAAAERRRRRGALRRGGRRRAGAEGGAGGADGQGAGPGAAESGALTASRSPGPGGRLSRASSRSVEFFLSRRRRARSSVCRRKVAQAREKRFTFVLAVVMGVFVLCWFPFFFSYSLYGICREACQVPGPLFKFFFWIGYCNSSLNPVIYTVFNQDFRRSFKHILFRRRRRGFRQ

[7] = inhibitors of larval lipid processing in zebrafish, primary screen, whole organism, PED6 fluorescence, gall bladder and intestine (AID 686;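 active = a full or partial loss of lipid-probe fluorescence in the fish gall bladder, intestine or both, judged by eye; inactive = no fluorescence loss, or compound toxic to the fish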;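 also: larvae 5 to 7 days old with five fish per well; signal comes from phospholipase A2 cleavage of quenched PED6 carried via bile; overnight exposure to compound and PED6 before scoring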); conditions: Zebrafish larvae PED6 lipid processing, fluorescence scoring; screened at 20 µM (by protocol)
In short: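 Doses: 20 µM single dose. Test system: live zebrafish larvae aged 5-7 days, whole organism. Quantity: five larvae per well. Measured by: By-eye fluorescence microscopy. Reagent: ingested quenched lipid PED6 at 100 nM. Read-out: visual per-well fluorescence inhibition score. Times: overnight exposure of larvae to compound plus PED6.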

[8] = inhibitors of Sendai virus-induced IRF3 signaling, primary screen, TLR/RLR signaling modifier project, cell-based, Sendai virus stimulus, luciferase, 10K MLSCN set (AID 602276); conditions: HEK293 RL24 IRF3 luciferase reporter, at 10 µM, stronger effect = higher value;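 also: firefly luciferase from ISG56 promoter only with Renilla not read in this screen; 0% = Sendai virus plus DMSO and 100% = medium plus DMSO without virus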
[9] = inhibitors of poly I:C-induced TLR3 signaling, primary screen, cell-based, poly I:C stimulus, luciferase, 10K MLSCN set (AID 602277;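 active = inhibition of the reporter signal at or above 50%; inactive = inhibition below 50%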); conditions: HEK293-TLR3 RL24 IRF3 luciferase reporter, at 10 µM, stronger effect = higher value

Structure (SMILES)	cell count [1]	inhibition [1]	inhibition of aggregation [2]	nuclei count [2]	inhibition [3]	nuclei count [3]	fluorescence slope [4]	NADPH fluorescence slope [5]	slope [6]	outcome [7]	inhibition [8]	inhibition [9]
O=C(Cc1cccs1)N(c1ccccc1)C1C=CS(=O)(=O)C1 (stereo not given)	294	4.2% (inactive)	-21.3% (inactive)	110%	8.4% (inactive)	88.2%	-0.376 (inactive)	-5.4e-05 (inactive)	0.0046 (inactive)	inactive	10.7% (inactive)	15.6% (inactive)
CCCNC(=O)c1cc(-c2ccco2)on1	389	-3.9% (inactive)	-4.1% (inactive)	88.7%	-11.4% (inactive)	98.4%	-0.39 (inactive)	-4.2e-05 (inactive)	0.0057 (inactive)	inactive	-19% (inactive)	-154% (inactive)
COC(=O)CCn1nnc(-c2ccc(C)cc2)n1	390	7.6% (inactive)	-4.9% (inactive)	110%	-24.9% (inactive)	108%	-0.341 (inactive)	-4.2e-06 (inactive)	0.00816 (inactive)	inactive	21.3% (inactive)	24.4% (inactive)
Cc1ccc2c(c1)CCCN2C(=O)c1ccc2c(c1)OCO2	328	-0.6% (inactive)	-0.1% (inactive)	99.3%	-117% (inactive)	118%	-0.457 (inactive)	-5.1e-05 (inactive)	0.00431 (inactive)	inactive	4.95% (inactive)	4.76% (inactive)
CCn1cnc2sc(C(=O)Nc3ccc4c(c3)OCO4)c(C)c2c1=O	473	-14.7% (inactive)	7.4% (inactive)	102%	-47.6% (inactive)	90.6%	-0.361 (inactive)	-7e-05 (inactive)	0.00678 (inactive)	inactive	-47.3% (inactive)	-111% (inactive)
O=C(O)CSc1ncn[nH]1	718	-14.4% (inactive)	22.9% (inactive)	98.3%	-28.2% (inactive)	112%	-0.454 (inactive)	-4.4e-05 (inactive)	0.00435 (inactive)	inactive	15.3% (inactive)	12.4% (inactive)
COc1ccccc1CNC(=O)C(C)NS(=O)(=O)c1ccccc1 (stereo not given)	295	-11.3% (inactive)	-13.2% (inactive)	107%	-11.2% (inactive)	78%	-0.406 (inactive)	2.3e-06 (inactive)	0.00647 (inactive)	inactive	-0.773% (inactive)	1.85% (inactive)
Cc1cc(Br)c(S(=O)(=O)n2nnc3ccccc32)cc1C	608	-4.5% (inactive)	3.7% (inactive)	81.9%	29% (inactive)	107%	-0.326 (inactive)	2.1e-05 (inactive)	0.00509 (inactive)	inactive	13.1% (inactive)	12.1% (inactive)
COc1ccccc1N1CCN(C(=O)c2cc(-c3ccc(Cl)c(Cl)c3)on2)CC1	430	5.1% (inactive)	-5.8% (inactive)	97.3%	-17.9% (inactive)	102%	-0.407 (inactive)	-7.4e-05 (inactive)	0.00441 (inactive)	inactive	1.29% (inactive)	-2.55% (inactive)
Cc1cc(C(=O)COc2cccc3cccnc23)c(C)n1C	703	1.8% (inactive)	-22.3% (inactive)	107%	-154% (inactive)	117%	-0.327 (inactive)	-1.7e-05 (inactive)	0.00438 (inactive)	inactive	-44.6% (inactive)	-68% (inactive)
N#Cc1ccc(CSc2nnc(-c3ccccn3)n2-c2ccccc2)cc1	363	5.8% (inactive)	10.4% (inactive)	91.3%	-10.3% (inactive)	112%	-0.426 (inactive)	-1.1e-05 (inactive)	0.00569 (inactive)	active; weak signal in gallbladder and intestine	11.1% (inactive)	9.06% (inactive)
CS(=O)(=O)N(CC(=O)Nc1ccc2c(c1)OCO2)Cc1ccc(Cl)cc1	303	8.9% (inactive)	-3.1% (inactive)	92%	-20.4% (inactive)	88.8%	-0.428 (inactive)	-6.6e-05 (inactive)	0.00445 (inactive)	inactive	11.9% (inactive)	17.7% (inactive)
Cc1cc(NC(=O)CS(=O)(=O)c2cn(Cc3ccccc3Cl)c3ccccc23)no1	767	-27.1% (inactive)	0.3% (inactive)	98.5%	67.2% (active)	83.3%	-0.323 (inactive)	-2.3e-05 (inactive)	0.00422 (inactive)	inactive	7.87% (inactive)	2.26% (inactive)
CSc1nnc(-c2ccccc2)n1C	645	-13.1% (inactive)	-35.1% (inactive)	111%	-16.6% (inactive)	108%	-0.398 (inactive)	-6.9e-06 (inactive)	0.00519 (inactive)	inactive	16.8% (inactive)	17.4% (inactive)
COc1ccc(CN(C(=O)CN2C(=O)COc3ccccc32)C2CCCC2)c(OC)c1	658	-3.5% (inactive)	-4.6% (inactive)	102%	4.9% (inactive)	104%	-0.435 (inactive)	-6.2e-05 (inactive)	0.00491 (inactive)	inactive	21.9% (inactive)	26.4% (inactive)
CC(Sc1n[nH]c(=O)[nH]c1=O)C(=O)OCc1ccccc1 (stereo not given)	281	-2.5% (inactive)	10.6% (inactive)	89.4%	-83.4% (inactive)	116%	-0.305 (inactive)	-2.2e-05 (inactive)	0.00608 (inactive)	inactive	14.4% (inactive)	10.9% (inactive)
COc1ccccc1OCCNC(=O)c1cccs1	333	4.3% (inactive)	12.7% (inactive)	97.7%	-31.8% (inactive)	99%	-0.383 (inactive)	-5.1e-05 (inactive)	0.00529 (inactive)	inactive	-16% (inactive)	-43% (inactive)
Cc1ccc(-n2c(C)cc3c2CCCC3=O)cc1	313	2.4% (inactive)	-9.3% (inactive)	88.9%	-29.8% (inactive)	118%	-0.366 (inactive)	-7.7e-05 (inactive)	0.00516 (inactive)	inactive	5.45% (inactive)	8.48% (inactive)
O=C(/C=C/N1CCOCC1)c1ccc(-c2ccccc2)cc1	617	-4.7% (inactive)	8.3% (inactive)	112%	33.9% (inactive)	101%	-0.398 (inactive)	-4.3e-05 (inactive)	0.00595 (inactive)	inactive	-22.9% (inactive)	-53.1% (inactive)
O=C(O)CC(C(=O)Nc1cccc(C(F)(F)F)c1)C1CCCO1 (stereo not given)	548	-10.1% (inactive)	9.8% (inactive)	101%	2.3% (inactive)	92.1%	-0.375 (inactive)	-2.9e-05 (inactive)	0.00461 (inactive)	inactive	-2.64% (inactive)	7.18% (inactive)
CCN(C(=O)c1cccs1)c1nnc(-c2ccncc2)s1	737	-7.1% (inactive)	-14.4% (inactive)	104%	-80% (inactive)	115%	-0.374 (inactive)	-7.1e-05 (inactive)	0.00498 (inactive)	inactive	-7.04% (inactive)	-41.1% (inactive)
O=C(Nc1ccc2oc(=O)ccc2c1)c1cccnc1	423	7.5% (inactive)	4% (inactive)	90.8%	1.2% (inactive)	91.9%	-0.434 (inactive)	-8.3e-06 (inactive)	0.00437 (inactive)	inactive	6.9% (inactive)	0.246% (inactive)
Cc1[nH]nc(-c2ccc(O)c(C)c2O)c1-c1cnn(-c2ccccc2)c1	345	1.5% (inactive)	10.3% (inactive)	111%	45.5% (inactive)	97.8%	-0.438 (inactive)	-2.4e-05 (inactive)	0.00436 (inactive)	inactive	11.4% (inactive)	5.23% (inactive)
COC(=O)Cc1cc(=O)n(-c2ccccc2)[nH]1	435	3.1% (inactive)	-18.2% (inactive)	106%	-67.7% (inactive)	111%	-0.379 (inactive)	-1.8e-05 (inactive)	0.00454 (inactive)	inactive	17.9% (inactive)	21.3% (inactive)
O=C(COC(=O)c1ccccc1C(=O)c1ccccc1)c1ccco1	327	7.4% (inactive)	-2.3% (inactive)	89.2%	4% (inactive)	113%	-0.501 (inactive)	2.4e-06 (inactive)	0.00441 (inactive)	inactive	-5.98% (inactive)	2.21% (inactive)
